Experimental data from PubChem BioAssay AID492985 (Sanford-Burnham Center for Chemical Genomics, 2010).

Each compound was assayed against Apelin receptor (Homo sapiens) (UniProt P35414) (assay: APJ receptor agonists, beta-arrestin recruitment, SAR follow-up, cell-based, CHO-K1 AGTRL-1, PathHunter luminescence, set 3 (AID 492985)).
Method in brief: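 Material: CHO-K1 APJ β-arrestin reporter cells | Dosing: Compound dose-response series with DMSO equalised across wells | Timing: Compound exposure 90 min at 25 °C, detection reagent 60 min | Technique: Luminescence from β-gal fragment complementation upon β-arrestin recruitment | Controls: Apelin-13 positive control, 30 nM in dispensed solution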

Chain of Apelin receptor (Homo sapiens) (P35414 whole entry, looked up, the tested form may be a part): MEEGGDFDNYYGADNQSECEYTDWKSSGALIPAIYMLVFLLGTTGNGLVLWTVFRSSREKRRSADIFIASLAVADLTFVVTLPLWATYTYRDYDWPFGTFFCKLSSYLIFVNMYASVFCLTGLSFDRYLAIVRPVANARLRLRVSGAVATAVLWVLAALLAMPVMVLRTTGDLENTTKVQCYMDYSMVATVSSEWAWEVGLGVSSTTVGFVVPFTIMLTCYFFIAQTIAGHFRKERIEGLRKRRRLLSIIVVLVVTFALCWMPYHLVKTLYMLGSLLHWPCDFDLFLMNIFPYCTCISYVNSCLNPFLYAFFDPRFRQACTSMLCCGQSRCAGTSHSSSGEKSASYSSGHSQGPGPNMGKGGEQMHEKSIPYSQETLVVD

EC50, active:
CC1=CC(=O)C(C(C)C)=C/C1=N/OS(=O)(=O)c1ccc(F)cc1 7.15 µM
CC1=CC(=O)C(C(C)C)=C/C1=N/OS(=O)(=O)c1ccc(C(C)C)cc1 5.56 µM
CC1=CC(=O)C(C(C)C)=C/C1=N/OS(=O)(=O)c1ccc(C#N)cc1 3.52 µM
